Assay results published in ChEMBL document CHEMBL1806372, “Cytotoxic ring A-modified steroid analogues derived from Grundmann's ketone” (Eur J Med Chem, 2011).

Key:
[1] = Antibacterial activity against Pseudomonas antimicrobica assessed as zone of inhibition at 5 uL and 32 degC after 36 hrs by disk diffusion method; type: functional, Burkholderia gladioli
Procedure, shortened: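 Disc diffusion on AC agar, each strain spread evenly over the medium; test compounds given as 1% (w/v) DMSO solutions. Plates covered and incubated 36 h at 32 °C, then the diameter of the zone of inhibited growth measured in mm. Tetracycline served as antibacterial reference.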

COLO 205 [2] = assay: Cytotoxicity against human COLO205 cells after 48 hrs by sulforhodamine B assay; type: functional; settings: COLO 205, 48 h, read-out: LC50 (the source's name)
Procedure, shortened: (§1)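 NCI 60 human tumour cell line panel run to the NCI protocol. GI50, TGI and LC50 come from log concentration vs % growth inhibition curves for each cell line. Lines insensitive at the top concentration are reported with ">".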

HCC 2998 [3] = assay: Cytotoxicity against human HCC2998 cells after 48 hrs by sulforhodamine B assay; type: functional; settings: HCC 2998, 48 h, read-out: LC50 (the source's name); procedure, shortened: as §1
HT-29 = assay: Cytotoxicity against human HT-29 cells after 48 hrs by sulforhodamine B assay; type: functional; settings: HT-29, 48 h, read-out: LC50 (the source's name); procedure, shortened: as §1
KM12 = assay: Cytotoxicity against human KM12 cells after 48 hrs by sulforhodamine B assay; type: functional; settings: KM12, 48 h, read-out: LC50 (the source's name); procedure, shortened: as §1
SF-268 = assay: Cytotoxicity against human SF268 cells after 48 hrs by sulforhodamine B assay; type: functional; settings: SF-268, 48 h, read-out: LC50 (the source's name); procedure, shortened: as §1
SF-295 = assay: Cytotoxicity against human SF295 cells after 48 hrs by sulforhodamine B assay; type: functional; settings: SF-295, 48 h, read-out: LC50 (the source's name); procedure, shortened: as §1
SF-539 = assay: Cytotoxicity against human SF539 cells after 48 hrs by sulforhodamine B assay; type: functional; settings: SF-539, 48 h, read-out: LC50 (the source's name); procedure, shortened: as §1
SNB-19 = assay: Cytotoxicity against human SNB19 cells after 48 hrs by sulforhodamine B assay; type: functional; settings: SNB-19, 48 h, read-out: LC50 (the source's name); procedure, shortened: as §1
LOX IMVI = assay: Cytotoxicity against human LOXIMVI cells after 48 hrs by sulforhodamine B assay; type: functional; settings: read-out: LC50 (the source's name); procedure, shortened: as §1
Malme-3M [4] = assay: Cytotoxicity against human MALME-3M cells after 48 hrs by sulforhodamine B assay; type: functional; settings: read-out: LC50 (the source's name); procedure, shortened: as §1
UACC-257 = assay: Cytotoxicity against human UACC257 cells after 48 hrs by sulforhodamine B assay; type: functional; settings: UACC-257, 48 h, read-out: LC50 (the source's name)
OVCAR-8 [5] = assay: Cytotoxicity against human OVCAR8 cells after 48 hrs by sulforhodamine B assay; type: functional; settings: OVCAR-8, 48 h, read-out: LC50 (the source's name); procedure, shortened: as §1
SN12C = assay: Cytotoxicity against human SN12C cells after 48 hrs by sulforhodamine B assay; type: functional; settings: read-out: LC50 (the source's name); procedure, shortened: as §1
BT-549 = assay: Cytotoxicity against human BT549 cells after 48 hrs by sulforhodamine B assay; type: functional; settings: BT-549, 48 h, read-out: LC50 (the source's name); procedure, shortened: as §1
T47D = assay: Cytotoxicity against human T47D cells after 48 hrs by sulforhodamine B assay; type: functional; settings: read-out: LC50 (the source's name)
OVCAR-8 [6] = assay: Growth inhibition of human OVCAR8 cells after 48 hrs by sulforhodamine B assay; type: functional; settings: OVCAR-8, 48 h
Procedure, shortened: (§2)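 GI50, TGI and LC50 were derived from log concentration versus % growth inhibition curves for each cell line. GI50 is the concentration giving a 50% decrease in net cell growth. Insensitive lines are reported as greater than the highest concentration.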

ACHN = assay: Growth inhibition of human ACHN cells after 48 hrs by sulforhodamine B assay; type: functional
Procedure, shortened: (§3)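 From log concentration versus % growth curves, GI50 (50% decrease in net growth), TGI (total growth inhibition) and LC50 (net 50% loss of initial cells) are derived for each line.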

UO-31 = assay: Growth inhibition of human UO31 cells after 48 hrs by sulforhodamine B assay; type: functional; settings: UO-31, 48 h
Procedure, shortened: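 NCI 60-cell panel five-dose assay. GI50, TGI and LC50 are derived from log concentration versus % growth inhibition curves. Cell lines insensitive at the top concentration are given a ">" prefix.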

PC-3 = assay: Growth inhibition of human PC3 cells after 48 hrs by sulforhodamine B assay; type: functional; settings: PC-3, 48 h; procedure, shortened: as §2
CCRF-CEM = assay: Cytotoxicity against human CCRF-CEM cells after 48 hrs by sulforhodamine B assay; type: functional; settings: read-out: LC50 (the source's name); procedure, shortened: as §1
HL-60(TB) = assay: Cytotoxicity against human HL-60(TB) cells after 48 hrs by sulforhodamine B assay; type: functional; settings: HL-60, 48 h, read-out: LC50 (the source's name); procedure, shortened: as §1
K562 = assay: Cytotoxicity against human K562 cells after 48 hrs by sulforhodamine B assay; type: functional; settings: K562, 48 h, read-out: LC50 (the source's name); procedure, shortened: as §1
A549 [7] = assay: Cytotoxicity against human A549 cells after 48 hrs by sulforhodamine B assay; type: functional; settings: A549, 48 h, read-out: LC50 (the source's name); procedure, shortened: as §1
A549 [8] = assay: Growth inhibition of human A549 cells after 48 hrs by sulforhodamine B assay; type: functional; settings: A549, 48 h; procedure, shortened: as §3
EKVX = assay: Growth inhibition of human EKVX cells after 48 hrs by sulforhodamine B assay; type: functional; procedure, shortened: as §3
HOP-62 = assay: Growth inhibition of human HOP62 cells after 48 hrs by sulforhodamine B assay; type: functional; settings: HOP-62, 48 h; procedure, shortened: as §3
NCI-H23 = assay: Growth inhibition of human NCI-H23 cells after 48 hrs by sulforhodamine B assay; type: functional; settings: NCI-H23, 48 h; procedure, shortened: as §2
NCI-H322M = assay: Growth inhibition of human NCI-H322M cells after 48 hrs by sulforhodamine B assay; type: functional; procedure, shortened: as §2
NCI-H460 = assay: Growth inhibition of human NCI-H460 cells after 48 hrs by sulforhodamine B assay; type: functional; settings: NCI-H460, 48 h; procedure, shortened: as §2
COLO 205 [9] = assay: Growth inhibition of human COLO205 cells after 48 hrs by sulforhodamine B assay; type: functional; settings: COLO 205, 48 h; procedure, shortened: as §3
HCC 2998 [10] = assay: Growth inhibition of human HCC2998 cells after 48 hrs by sulforhodamine B assay; type: functional; settings: HCC 2998, 48 h; procedure, shortened: as §3
Malme-3M [11] = assay: Growth inhibition of human MALME-3M cells after 48 hrs by sulforhodamine B assay; type: functional; procedure, shortened: as §2
M14 = assay: Growth inhibition of human M14 cells after 48 hrs by sulforhodamine B assay; type: functional; settings: M14, 48 h; procedure, shortened: as §3
SK-MEL-2 = assay: Growth inhibition of human SK-MEL-2 cells after 48 hrs by sulforhodamine B assay; type: functional; settings: SK-MEL-2, 48 h; procedure, shortened: as §2
OVCAR-4 = assay: Growth inhibition of human OVCAR4 cells after 48 hrs by sulforhodamine B assay; type: functional; settings: OVCAR-4, 48 h; procedure, shortened: as §2

## CC(C)CCC[C@@H](C)[C@H]1CC[C@H]2[C@@H]3CCN4C(=O)CCC(=O)N4[C@@H]3CC[C@]12C
[1]
  diameter of the inhibition zone (DIZ): 12 mm

## CC(C)CCC[C@@H](C)[C@H]1CC[C@H]2C3=CC[C@@H]4C(=O)C=CC(=O)[C@@H]4[C@@H]3CC[C@]12C
COLO 205 [2]
  CC50: > 0.536 µM
HCC 2998 [3]
  CC50: > 100 µM
HT-29
  CC50: > 100 µM
KM12
  CC50: > 100 µM
SF-268
  CC50: > 100 µM
SF-295
  CC50: > 100 µM
SF-539
  CC50: > 100 µM
SNB-19
  CC50: > 100 µM
LOX IMVI
  CC50: > 4.1 µM
Malme-3M [4]
  CC50: > 100 µM
UACC-257
  CC50: > 100 µM
OVCAR-8 [5]
  CC50: > 8.12 µM
SN12C
  CC50: > 100 µM
BT-549
  CC50: > 100 µM
T47D
  CC50: > 100 µM
OVCAR-8 [6]
  GI50: 0.058 µM
  TGI: 1.18 µM
ACHN
  GI50: 0.162 µM
  TGI: 1.35 µM
UO-31
  GI50: 0.072 µM
  TGI: 0.359 µM
PC-3
  GI50: 0.059 µM
  TGI: 1.57 µM
CCRF-CEM
  CC50: > 100 µM
HL-60(TB)
  CC50: > 100 µM
K562
  CC50: > 100 µM
A549 [7]
  CC50: > 100 µM
A549 [8]
  GI50: 0.058 µM
  TGI: 0.78 µM
EKVX
  GI50: 0.545 µM
  TGI: > 100 µM
HOP-62
  GI50: 0.63 µM
  TGI: > 100 µM
NCI-H23
  GI50: 0.147 µM
NCI-H322M
  GI50: 0.305 µM
  TGI: 0.849 µM
NCI-H460
  GI50: 0.333 µM
  TGI: 5.59 µM
COLO 205 [9]
  GI50: 0.08 µM
  TGI: 0.22 µM
HCC 2998 [10]
  GI50: 0.274 µM
  TGI: 0.855 µM
Malme-3M [11]
  GI50: 0.399 µM
  TGI: 2 µM
M14
  GI50: 0.299 µM
SK-MEL-2
  GI50: 3.37 µM
  TGI: > 100 µM
OVCAR-4
  GI50: 0.159 µM
  TGI: 0.498 µM

## CC(C)CCC[C@@H](C)[C@H]1CC[C@H]2C3=CCn4c(=O)ccc(=O)n4[C@@H]3CC[C@]12C
COLO 205 [2]
  CC50: 2.36 µM
HCC 2998 [3]
  CC50: 4.99 µM
HT-29
  CC50: 5.51 µM
KM12
  CC50: 4.44 µM
SF-268
  CC50: 5.7 µM
SF-295
  CC50: 3.76 µM
SF-539
  CC50: 5.64 µM
SNB-19
  CC50: 6.01 µM
LOX IMVI
  CC50: 3.52 µM
Malme-3M [4]
  CC50: 6.38 µM
UACC-257
  CC50: 4.32 µM
OVCAR-8 [5]
  CC50: > 100 µM
SN12C
  CC50: 5.28 µM
BT-549
  CC50: 2.97 µM
T47D
  CC50: 6.29 µM
OVCAR-8 [6]
  GI50: 0.317 µM
  TGI: 1.58 µM
ACHN
  GI50: 1.04 µM
  TGI: 2.32 µM
UO-31
  GI50: 0.237 µM
  TGI: 1.15 µM
PC-3
  GI50: 0.243 µM
  TGI: 1.11 µM
CCRF-CEM
  CC50: > 100 µM
HL-60(TB)
  CC50: > 100 µM
K562
  CC50: > 100 µM
A549 [7]
  CC50: 4.04 µM
[1]
  diameter of the inhibition zone (DIZ): 8 mm
A549 [8]
  GI50: 0.325 µM
  TGI: 1.24 µM
EKVX
  GI50: 1.03 µM
  TGI: 2.75 µM
HOP-62
  GI50: 1.33 µM
  TGI: 2.67 µM
NCI-H23
  GI50: 1.42 µM
  TGI: 3.58 µM
NCI-H322M
  GI50: 1.45 µM
  TGI: 2.91 µM
NCI-H460
  GI50: 0.739 µM
  TGI: 2.25 µM
COLO 205 [9]
  GI50: 0.255 µM
  TGI: 0.623 µM
HCC 2998 [10]
  GI50: 0.431 µM
  TGI: 1.64 µM
Malme-3M [11]
  GI50: 1.44 µM
  TGI: 3.03 µM
M14
  GI50: 0.285 µM
  TGI: 1.01 µM
SK-MEL-2
  GI50: 0.286 µM
  TGI: 0.774 µM
OVCAR-4
  GI50: 0.686 µM
  TGI: 2.11 µM
